pIC50: −log10 of the molar value.
What was measured:
SK-OV-3 = assay: Cytotoxicity against human SKOV3 cells after 48 hrs by SRB assay; type: functional; conditions: SK-OV-3, 48 h
How it was run: (§1)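 Cells in 5% FBS/RPMI1640 with 1% gentamicin, plated and grown 24 h, then given serial compound dilutions for 48 h. Fixed with trichloroacetic acid, stained with sulforhodamine B, read by optical density.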

NCI-H460 = assay: Cytotoxicity against human NCI-H460 cells after 48 hrs by SRB assay; type: functional; conditions: NCI-H460, 48 h; how it was run: as §1
DU-145 = assay: Cytotoxicity against human DU145 cells after 48 hrs by SRB assay; type: functional; conditions: DU-145, 48 h; how it was run: as §1
Tubulin (Homo sapiens) [1] = biological target: T1, Tubulin (Homo sapiens) (UniProt P68371+Q9H4B7+P0DPH7+P68366+Q13509+Q71U36+P04350+Q3ZCM7+P07437+P68363+Q9BQE3+Q6PEY2+Q13885+Q9BVA1+Q9BUF5); assay: Displacement of [3H]colchicine from tubulin (unknown origin) at 1 uM after 10 mins by scintillation counting analysis; type: protein-complex assay
How it was run: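 Tubulin 1.0 µM incubated 10 min at 37 °C with 5.0 µM [3H]colchicine, 5% (v/v) DMSO and inhibitor at 1.0 µM, in 1.0 M monosodium glutamate pH 6.6, 0.5 mg/mL BSA, 0.1 M glucose-1-phosphate, 1.0 mM MgCl2, 1.0 mM GTP. Stopped with ice-cold water, DEAE-cellulose filter stacks, scintillation counting next day; percent inhibition versus no-inhibitor control.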

Tubulin (Homo sapiens) [2] = biological target: T1, Tubulin (Homo sapiens); assay: Displacement of [3H]colchicine from tubulin (unknown origin) at 5 uM after 10 mins by scintillation counting analysis; type: protein-complex assay
How it was run: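 Mixtures: 1.0 µM tubulin, 5.0 µM [3H]colchicine, 5% DMSO, inhibitor 5.0 µM, with 1.0 M monosodium glutamate pH 6.6, 0.5 mg/mL BSA, 0.1 M glucose-1-phosphate, 1.0 mM MgCl2, 1.0 mM GTP. 10 min at 37 °C, stopped with ice-cold water, filtered on DEAE-cellulose, scintillation counted. Percent inhibition versus no-inhibitor control.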

[3] = Inhibition of bovine brain tubulin polymerization after 20 mins by turbidimetric analysis; design: species or system Bos taurus
How it was run: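 Bovine brain tubulin 10 µM (1 mg/mL) in 0.8 M monosodium glutamate pH 6.6, 4% DMSO, with varying compound, preincubated 15 min at 30 °C. Chilled, GTP added to 0.4 mM, then temperature jumped 0→30 °C. Turbidity followed at 350 nm for 30 min.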

Row | inhibition (Tubulin (Homo sapiens) [2]) [%] | pIC50 [3] | SMILES | GI50 (SK-OV-3) [µM] | GI50 (NCI-H460) [µM] | GI50 (DU-145) [µM] | inhibition (Tubulin (Homo sapiens) [1]) [%]
1 |  |  | COc1ccc(/C=C\c2cc(OC)c(OC)c(OC)c2)cc1O [COMBRETASTATIN A4] | 0.00533 | 0.00449 | 0.00484 | 
2 | 26 | 5.12 | COc1ccc2c(C(=O)c3cc(F)c(F)c(F)c3)c(-c3ccc(OC)c(O)c3)[nH]c2c1 | 19.8 | 5.54 | 10 | 
3 |  | < 4.70 | COc1ccc2c(C(=O)c3ccc(F)cc3)c(-c3ccc(OC)c(O)c3)[nH]c2c1 | 15 | 49.6 | 10 | 
4 |  | < 4.70 | COc1ccc2c(C(=O)c3ccc([N+](=O)[O-])cc3)c(-c3ccc(OC)c(O)c3)[nH]c2c1 | 21.1 | 16.8 | 8.16 | 
5 | 26 | 5.51 | COc1ccc2c(C(=O)c3cc(C(F)(F)F)cc(C(F)(F)F)c3)c(-c3ccc(OC)c(O)c3)[nH]c2c1 | 1.45 | 2.86 | 3.01 | 
6 |  | < 4.70 | COc1ccc2c(C(=O)c3ccc(OC(F)(F)F)cc3)c(-c3ccc(OC)c(O)c3)[nH]c2c1 | 3.05 | 2.35 | 3.21 | 
7 |  | < 4.70 | COc1ccc(-c2[nH]c3cc(O)ccc3c2C(=O)c2cc(OC)c(OC)c(OC)c2)cc1O | 2.17 | 2.91 | 3.4 | 
8 | 19 | 5.43 | COc1ccc2c(C(=O)c3cccc(OC(F)(F)F)c3)c(-c3ccc(OC)c(O)c3)[nH]c2c1 | 0.283 | 3.57 | 2.99 | 
9 | 21 | 4.72 | COc1ccc2c(C(=O)c3cccc([N+](=O)[O-])c3)c(-c3ccc(OC)c(O)c3)[nH]c2c1 | 2.65 | 15.7 | 7.11 | 

Row | SMILES | inhibition (Tubulin (Homo sapiens) [2]) [%] | pIC50 [3] | GI50 (SK-OV-3) [µM] | GI50 (NCI-H460) [µM] | GI50 (DU-145) [µM] | inhibition (Tubulin (Homo sapiens) [1]) [%]
10 | COc1ccc(-c2[nH]c3c(OC)c(OC)ccc3c2C(=O)c2cc(OC)c(OC)c(OC)c2)cc1O | 67 | 5.96 | 0.0119 | 0.992 | 0.0181 | 31
11 | COc1ccc(-c2[nH]c3c(O)c(OC)ccc3c2C(=O)c2cc(OC)c(OC)c(OC)c2)cc1 | 85 | 6.00 | 0.264 | 0.177 | 0.309 | 51
12 | COc1ccc2c(C(=O)c3cc([N+](=O)[O-])cc([N+](=O)[O-])c3)c(-c3ccc(OC)c(O)c3)[nH]c2c1 |  | < 4.70 | 4.35 | 4.08 | 5.52 | 
13 | COc1ccc(-c2[nH]c3cc(OC)c(OC)c(OC)c3c2C(=O)c2cc(OC)c(OC)c(OC)c2)cc1O |  | < 4.70 | 25.1 | 41.8 | 28.3 | 

Reference: ChEMBL document CHEMBL2440086 (Bioorg Med Chem, 2013)
